# TMEM16A act = TMEM16A chloride channel activators or potentiators, primary screen, cell-based, HTS | HEK293 TMEM16A/YFP-H148Q/I152L, iodide quench fluorescence; hits give low values | Anoctamin-1 (Mus musculus), Q8BHY3 | B-score at 10 µM | 340,000 compounds, 0.3% hits;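 active = fluorescence-ratio B-score plate-corrected deviation score at least 3 library SD below zero, with starting fluorescence score within 5 deviations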;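 also: channel opened by trigger with iodide after compound preincubation; score built on the fluorescence ratio of max minus min over baseline; more negative score means more quench and so TMEM16A activation or potentiation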
# CRFBP-R2 agonist = agonists of CRF-BP/CRF-R2 complex, primary screen, cell-based, HEK293, calcium dye fluorescence, uHTS; CRF-binding protein / CRF receptor 2 complex (human); calcium dye fluorescence (FLIPR); percent of saturating CRF peptide response; 350,000 compounds, 0.46% hits; activation, % at 13.2 µM;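 active = activation of at least 50%, plus an integration ratio under a set limit after plate pattern correction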;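 also: plate controls were neutral control wells without compound for no effect and CRF at EC100 for full effect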
# TAAR1 ag = human TAAR1 agonists, primary screen, Fluo-8 calcium fluorescence, CHO RD-HGA16 cells; 360,000 compounds, 0.99% hits; AID 624467, 2012; activation, % at 3 µM; Trace amine-associated receptor 1 (Homo sapiens), Q96RJ0; vehicle wells 0%, saturating PEA agonist 100%;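 active = activation above the mean activation of all test compounds in the run plus 3 SD, cut at about 38% in these data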
# Target sequence (Q96RJ0 whole entry, looked up): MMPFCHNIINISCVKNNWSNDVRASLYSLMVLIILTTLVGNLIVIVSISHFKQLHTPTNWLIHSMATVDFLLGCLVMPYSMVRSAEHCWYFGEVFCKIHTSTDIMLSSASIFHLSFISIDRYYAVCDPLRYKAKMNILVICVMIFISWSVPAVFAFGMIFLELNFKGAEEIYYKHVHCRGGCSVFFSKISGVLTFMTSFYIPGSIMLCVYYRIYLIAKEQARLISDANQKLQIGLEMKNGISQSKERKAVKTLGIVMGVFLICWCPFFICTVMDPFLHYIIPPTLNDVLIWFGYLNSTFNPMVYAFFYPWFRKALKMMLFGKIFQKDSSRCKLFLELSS
#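 System: CHO-derived RD-HGA16 cells with stable Gα16 and human TAAR1. Times: 17-24 h plating, Fluo-8 75 min 37 °C, 30 min RT. Measured by: calcium-sensitive Fluo-8 signal, excitation 470-495, emission 515-575 nm. Read-out basis: % activation relative to PEA EC100 response. Control set: DMSO and PEA EC100. Repeats: no replicates (n 1).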
# TAAR1 antagonist = human TAAR1 antagonists, primary screen, Fluo-8 calcium fluorescence, CHO RD-HGA16 cells. 360,000 compounds, 1.5% hits. antagonist. Trace amine-associated receptor 1 (Homo sapiens), Q96RJ0. inhibition, % at 3 µM;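 active = inhibition above a per-plate cutoff, the mean inhibition of test compounds on that plate plus 3 SD, cut at about 49% in these data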;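 also: 0% = DMSO plus EC80 beta-PEA response and 100% = DMSO alone without agonist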
#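 Test system: CHO RD-HGA16 cells bearing hTAAR1 | Reagent: β-PEA, EC80 | Compound dosing: 3 µM, single point | Schedule: Dye loading 75 min at 37 °C, then 30 min room temperature | Signal: Calcium fluorescence with Fluo-8 | Evaluation: Percent inhibition of PEA-evoked calcium signal, max/basal emission ratio | Control set: DMSO-only wells and EC80 β-PEA-stimulated wells | Repeats: Singlicate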
# ANO1 block = TMEM16A chloride channel inhibitors, primary screen, cell-based, HTS; 310,000 compounds, 1.2% hits; normalized B-score (activity score, 25-100; higher = stronger inhibition) at 10 µM; HEK293 TMEM16A/YFP iodide influx fluorescence, ionomycin; Anoctamin-1 (Mus musculus), Q8BHY3;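 active = ratio plate-corrected score three or more library SD toward inhibition, starting fluorescence score within five deviations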;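 also: score derived from kinetic fluorescence span divided by baseline fluorescence per well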
# CRFR2-BP antag = antagonists of CRF-BP/CRF-R2 complex, primary screen, cell-based, HEK293, calcium dye fluorescence, uHTS; CRF-induced calcium fluorescence; inhibition, % at 11.8 µM; 350,000 compounds, 0.59% hits;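 active = inhibition of the ligand-induced calcium signal above about 50% at the single tested concentration, limit read from the data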
# The depositor's hits bear a star; i = inactive; . = no result shown. Most compounds without a hit are left out; they make up all but 3.9% or so of the library.
SMILES,TMEM16A act,CRFBP-R2 agonist,TAAR1 ag,TAAR1 antagonist,ANO1 block,CRFR2-BP antag
CC(C)C1C(=O)N(Cc2cn(CCC3OCCCO3)nn2)CCS(=O)(=O)N1Cc1ccc(-c2ccc(Cl)cc2)cc1 (configuration not stated),.,0,1,-14,.,-5
COc1ccc(-c2cc(C(=O)N3CCN(c4ncccn4)CC3)c3ccccc3n2)cc1OC,i,1,13,57*,.,-6
CN(C)c1ccc(O)c2c1CC1CC3[C@@H](N(C)C)C(=O)C(C(N)=O)C(=O)[C@]3(O)C(=O)C1C2=O (some centres not stated),-9.4*,-1,0,1,.,4
CSc1cccc(NC(=O)CCS(=O)(=O)c2cccc3nonc23)c1,i,0,1,0,i,-3
CCCn1c(CN(C)Cc2ccccc2)nc2c1c(=O)n(C)c(=O)n2C,i,-4,12,16,i,-1
COc1cc(C2C(C(=O)c3ccco3)=C(O)C(=O)N2c2cc(C)on2)cc(Br)c1O (configuration not stated),i,1,2,-5,i,80*
Cc1cc(OC(F)F)ccc1NC(=S)NCCc1ccccc1,i,0,39*,-19,i,1
COc1cc(CNC2CCCC2)cc(Cl)c1OCc1ccccc1F,i,-3,39*,27,i,-44
NC(=O)COC(=O)c1ccccc1OCc1ccc(Cl)cc1,-25*,-7,-1,-11,i,-13
COc1ccc([C@H]2C[C@H](O)[C@@H](n3cc(C4CC4)nn3)CN2C(=O)C2CCCCC2)cc1,.,1,1,-17,.,4
O=C1[C@@H]2Cc3c([nH]c4ccccc34)C(c3ccccc3)N2C(=O)CN1CCO (some centres not stated),i,1,10,-4,i,-25
COn1c2c(c3c4nonc4ccc31)CCCC2,i,1,-2,2,i,-19
COc1ccc(O[C@H]2C=C[C@@H](c3ccccc3)O[C@@H]2COC(=O)CC/C(C)=N/OC[C@@H](O)COCc2ccco2)cc1,.,.,.,.,25*,.
COc1ccc(C2=NOC(Cn3nc(C(=O)O)cc3-c3ccccc3)C2)cc1 (configuration not stated),i,0,2,4,i,-3
O=C(O)CCc1ccc(S(=O)(=O)NCCc2ccccc2)cc1,i,1,37*,24,i,3
COc1cc(N2C(=O)C=CC2=O)ccc1N1C(=O)C=CC1=O,i,1,8,-3,.,63*
CSCCC(NC(=O)c1ccccc1)C(=O)N/N=C(\C)c1ccccc1 (configuration not stated),i,112*,10,-14,i,-90
O=C(C[C@H]1C=C[C@@H](NS(=O)(=O)c2ccccc2)[C@@H](CO)O1)NCc1ccc(Cl)c(Cl)c1,.,.,1,8,.,.
Cc1ccccc1NC1=NC(=S)N(c2ccccc2)C12CCOC(C)(C)C2 (configuration not stated),i,1,8,-10,i,3
CCCCCCCCCn1c2c(c(=N)c3c1CCC3)CCC2,i,1,.,.,100*,-25
O=C(CCS(=O)(=O)c1ccccc1)N1CCN(c2ccccc2)CC1,i,-1,1,-7,i,-6
COc1ccc(-n2c(O)c(C=NC3CC3)c(=O)[nH]c2=O)cc1,i,0,1,-14,i,-1
Cc1ccc(S(=O)(=O)c2c(C)nn(C(C)(C)C)c2OC(=O)C2CCCC2)cc1,i,4,14,-7,25*,1
CC(=O)Nc1cccc(NC(=O)c2cc(-c3ccccn3)nc3ccc(Cl)cc23)c1,i,1,9,65*,i,-9
C[C@H](O)[C@@H]1C(=O)N2CCc3ccc(N4CCOCC4)cc3[C@@H]2C[C@@H]1N(C)C(=O)Nc1ccccc1,.,-3,0,-10,.,-4
SMILES,TMEM16A act,CRFBP-R2 agonist,TAAR1 ag,TAAR1 antagonist,ANO1 block,CRFR2-BP antag
O=C1/C(=C/c2ccncc2)Oc2cc(OS(=O)(=O)c3ccccc3)ccc21,i,4,3,4,i,-5
CCOC(=O)C1CCCN(C(=O)N2CCOCC2)C1 (configuration not stated),i,-2,15,4,25*,-10
O=C(NC(=S)NCCC1=CCCCC1)c1cccnc1,i,-3,-1,-18,i,-24
C=CCC[C@@H](Cc1ccc(F)cc1)C(=O)OC[C@@H](Cc1c[nH]c2ccccc12)NC(=O)[C@@H](CC=C)CC(=O)N(CCO)Cc1ccccc1,.,-1,0,0,.,33
O=[N+]([O-])c1cccc(N=NN(CCO)c2cccc([N+](=O)[O-])c2)c1,i,1,8,51*,i,5
COc1ccc(-c2cc(-c3ccccc3)c(C#N)c(S(C)=O)n2)cc1 (configuration not stated),-8.1*,0,3,18,i,40
COc1ccc(CCNC2CC(=O)N(CCc3ccccc3)C2=O)cc1OC (configuration not stated),i,-1,-1,8,i,30
O=C(CN1CCCc2ccccc21)Nc1cc(S(=O)(=O)N2CCCC2)ccc1Cl,i,0,10,-12,.,-4
CC(CNC(=O)CCS(=O)(=O)c1ccc2c(c1)NC(=O)CO2)c1ccccc1 (configuration not stated),i,0,20,-16,i,-1
CC(C)(C)C(O)C(Cc1ccccc1Cl)n1cncn1 (configuration not stated),i,2,0,-18,i,-9
CC(=O)Oc1ccc(N2C(=O)c3cccc4c([N+](=O)[O-])ccc(c34)C2=O)cc1,i,4,2,10,i,75*
CSc1c(C#N)sc(=S)n1-c1ccc(C)cc1,i,2,0,12,i,56*
O=C(Nc1cccc(CNCCc2c[nH]c3ccccc23)c1)c1ccccc1Cl,i,3,49*,25,i,2
CCOP(=O)(OCC)C(Nc1cccc([N+](=O)[O-])c1)c1ccccc1 (configuration not stated),i,0,-2,-12,i,84*
CCCc1ccc(Oc2cn[nH]c2-c2ccc(O)c(C)c2O)cc1,i,0,16,30,100*,-16
COc1ccc(OC)c(/C=C2\SC(=S)N(NS(=O)(=O)c3ccccc3)C2=O)c1,i,-3,-4,-10,i,19
COc1cccc(CN2CCC(Oc3ccc(C(=O)NCc4ccccn4)cc3)CC2)c1O,i,0,1,-6,.,107*

# Bioassay records: PubChem BioAssay, several laboratories
